Laboratory results: ChEMBL document CHEMBL1124137, “Synthesis and testing of quinone-based bis(2,2-dimethyl-1-aziridinyl)phosphinyl carbamates as radiation-potentiating antitumor agents” (1988)

Tests used:
Assay type in all cases: functional
Mus musculus [1] = assay: Average weight change on day 5 in mice infected by P-388 leukemia when treated with a dose of 16 mg/Kg of compound
Outline: (§1)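 P-388 leukemia kept as ascites in DBA/2 mice; 10⁶ cells implanted into female CDF₁ mice (16–20 g), six mice per dose, 10 untreated leukemia controls. Compound dissolved in water with Tween 80 and given as a single ip injection on day 1 after implant, within 15 min of dissolving. Body weight change averaged on day 5.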

Mus musculus [2] = assay: Average weight change on day 5 in mice infected by P-388 leukemia when treated with a dose of 32 mg/Kg of compound; outline: as §1
Mus musculus [3] = assay: Median survival time (MST) of treated mice infected by P-388 leukemia, as percent of the MST of untreated controls when treated with a dose of 8 mg/Kg of compound
Outline: (§2)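 P-388 leukemia kept as ascites in DBA/2 mice. CDF1 female mice (16–20 g) received 10⁶ cells; six mice per dose and 10 untreated leukemia controls. Drug in water with Tween 80, given within 15 min of dissolution as a single ip injection on day 1 after implant. Mice observed until death; %T/C is treated over control median survival time. Average weight change taken on day 5.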

Mus musculus [4] = assay: Median survival time (MST) of treated mice infected by P-388 leukemia, as percent of the MST of untreated controls when treated with a dose of 256 mg/Kg of compound; outline: as §2
Mus musculus [5] = assay: Median survival time (MST) of treated mice infected by P-388 leukemia, as percent of the MST of untreated controls when treated with a dose of 64 mg/Kg of compound; outline: as §2
Mus musculus [6] = assay: Median survival time (MST) of treated mice infected by P-388 leukemia, as percent of the MST of untreated controls when treated with a dose of 128 mg/Kg of compound; outline: as §2
Mus musculus [7] = assay: Average weight change on day 5 in mice infected by P-388 leukemia when treated with a dose of 128 mg/Kg of compound; outline: as §1
Mus musculus [8] = assay: Average weight change on day 5 in mice infected by P-388 leukemia when treated with a dose of 256 mg/Kg of compound; outline: as §1
Mus musculus [9] = assay: Average weight change on day 5 in mice infected by P-388 leukemia when treated with a dose of 8 mg/Kg of compound; outline: as §1
Mus musculus [10] = assay: Median survival time (MST) of treated mice infected by P-388 leukemia, as percent of the MST of untreated controls when treated with a dose of 16 mg/Kg of compound; outline: as §2
Mus musculus [11] = assay: Median survival time (MST) of treated mice infected by P-388 leukemia, as percent of the MST of untreated controls when treated with a dose of 32 mg/Kg of compound; outline: as §2
Mus musculus [12] = assay: Average weight change on day 5 in mice infected by P-388 leukemia when treated with a dose of 64 mg/Kg of compound; outline: as §1
Mus musculus [13] = assay: Median survival time (MST) of treated mice infected by P-388 leukemia, as percent of the MST of untreated controls when treated with a dose of 50 mg/Kg of compound; outline: as §2
Mus musculus [14] = assay: Average weight change on day 5 in mice infected by P-388 leukemia when treated with a dose of 200 mg/Kg of compound; outline: as §2
Mus musculus [15] = assay: Median survival time (MST) of treated mice infected by P-388 leukemia, as percent of the MST of untreated controls when treated with a dose of 400 mg/Kg of compound; outline: as §2
Mus musculus [16] = assay: Median survival time (MST) of treated mice infected by P-388 leukemia, as percent of the MST of untreated controls when treated with a dose of 100 mg/Kg of compound; outline: as §2
Mus musculus [17] = assay: Median survival time (MST) of treated mice infected by P-388 leukemia, as percent of the MST of untreated controls when treated with a dose of 200 mg/Kg of compound; outline: as §2
Mus musculus [18] = assay: Average weight change on day 5 in mice infected by P-388 leukemia when treated with a dose of 50 mg/Kg of compound; outline: as §2
Mus musculus [19] = assay: Average weight change on day 5 in mice infected by P-388 leukemia when treated with a dose of 400 mg/Kg of compound; outline: as §2
Mus musculus [20] = assay: Average weight change on day 5 in mice infected by P-388 leukemia when treated with a dose of 100 mg/Kg of compound; outline: as §2

SMILES | AWC (Mus musculus [1]) [g] | AWC (Mus musculus [2]) [g] | T/C (Mus musculus [3]) [%] | T/C (Mus musculus [4]) [%] | T/C (Mus musculus [5]) [%] | T/C (Mus musculus [6]) [%] | AWC (Mus musculus [7]) [g] | AWC (Mus musculus [8]) [g] | AWC (Mus musculus [9]) [g] | T/C (Mus musculus [10]) [%] | T/C (Mus musculus [11]) [%] | AWC (Mus musculus [12]) [g] | T/C (Mus musculus [13]) [%] | AWC (Mus musculus [14]) [g] | T/C (Mus musculus [15]) [%] | T/C (Mus musculus [16]) [%] | T/C (Mus musculus [17]) [%] | AWC (Mus musculus [18]) [g] | AWC (Mus musculus [19]) [g] | AWC (Mus musculus [20]) [g]
CC1(C)CN1P(=O)(NC(=O)OCC/N=C1C(O)=C(Cl)/C(=N\CCOC(=O)NP(=O)(N2CC2(C)C)N2CC2(C)C)C(O)=C/1Cl)N1CC1(C)C (stereo not given) | -1.1 | -0.6 | 118 | 165 | 124 | 135 | -0.9 | -2.1 | -0.4 | 124 | 129 | -1.2 | – | – | – | – | – | – | – | –
CCOC(=O)NP(=O)(N1CC1(C)C)N1CC1(C)C (stereo not given) [METUREDEPA] | – | – | – | – | – | – | – | – | – | – | – | – | 163 | -0.2 | 244 | 181 | 231 | -0.7 | -1.3 | -0.4
